In ChEMBL document CHEMBL1129630, “Synthesis and structure-activity relationships of retinoid X receptor selective diaryl sulfide analogs of retinoic acid” (J Med Chem, 1996):
pEC50, pIC50: −log10 of the molar value.

Assays:
HL-60 = experiment: Induction of transglutaminase (TGase) activity in HL-60 cells; conditions: Homo sapiens
[1] = molecular target: T1, Retinoic acid receptor gamma (Homo sapiens, UniProt P13631); experiment: Transcriptional activation of Retinoic acid receptor RAR gamma; parameters: species or system Cercopithecidae
T1 sequence (P13631 whole entry): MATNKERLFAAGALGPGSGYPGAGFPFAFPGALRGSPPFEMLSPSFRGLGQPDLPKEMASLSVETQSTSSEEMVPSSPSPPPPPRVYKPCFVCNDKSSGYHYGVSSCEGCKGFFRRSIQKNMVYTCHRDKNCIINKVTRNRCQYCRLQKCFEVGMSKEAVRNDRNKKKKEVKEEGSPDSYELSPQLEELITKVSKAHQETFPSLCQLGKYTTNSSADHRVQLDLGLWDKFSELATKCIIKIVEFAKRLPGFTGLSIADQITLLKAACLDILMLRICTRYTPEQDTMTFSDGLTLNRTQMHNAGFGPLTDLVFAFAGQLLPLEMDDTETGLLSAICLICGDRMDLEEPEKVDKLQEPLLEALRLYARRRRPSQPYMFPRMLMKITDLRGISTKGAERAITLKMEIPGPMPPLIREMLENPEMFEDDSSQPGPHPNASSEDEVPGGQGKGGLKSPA
Procedure, shortened: (§1)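 CV-1 cells transiently cotransfected with the receptor construct and a reporter gene, with induced transcription measured. Activity is normalized to all-trans RA. EC50 is the concentration giving 50% of maximal observed response, from a single experiment in triplicate.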

[2] = molecular target: T2, Retinoic acid receptor RXR-beta (Homo sapiens, UniProt P28702); experiment: Transcriptional activation of Retinoid X receptor RXR beta; parameters: species or system Cercopithecidae
T2 sequence (P28702 whole entry): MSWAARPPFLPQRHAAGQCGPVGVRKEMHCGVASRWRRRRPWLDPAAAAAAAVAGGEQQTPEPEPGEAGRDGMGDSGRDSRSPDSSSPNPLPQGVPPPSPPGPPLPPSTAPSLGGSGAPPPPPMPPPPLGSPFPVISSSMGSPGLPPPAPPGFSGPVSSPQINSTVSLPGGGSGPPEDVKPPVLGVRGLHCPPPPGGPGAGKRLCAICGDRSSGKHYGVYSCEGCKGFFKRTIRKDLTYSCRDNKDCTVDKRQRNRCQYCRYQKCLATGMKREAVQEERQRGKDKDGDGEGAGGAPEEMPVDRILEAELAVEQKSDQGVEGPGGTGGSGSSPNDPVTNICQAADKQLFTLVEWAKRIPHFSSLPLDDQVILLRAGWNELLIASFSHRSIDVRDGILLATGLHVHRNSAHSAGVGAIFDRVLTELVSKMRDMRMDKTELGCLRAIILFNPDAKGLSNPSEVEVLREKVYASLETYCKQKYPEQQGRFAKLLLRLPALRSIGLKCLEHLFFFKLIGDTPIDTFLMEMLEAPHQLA
Procedure, shortened: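 CV-1 cells transiently cotransfected with the receptor construct and a reporter gene, with induced transcription measured. Activity is normalized to all-trans RA.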

Mus musculus = organism: Mus musculus; experiment: Inhibition of Chondrogenesis in day 11 embryonic limb bud cells; conditions: 264 h
[3] = molecular target: T3, Retinoic acid receptor beta (Homo sapiens, UniProt P10826); experiment: Transcriptional activation of Retinoic acid receptor RAR beta; parameters: species or system Cercopithecidae; procedure, shortened: as §1
T3 sequence (P10826 whole entry): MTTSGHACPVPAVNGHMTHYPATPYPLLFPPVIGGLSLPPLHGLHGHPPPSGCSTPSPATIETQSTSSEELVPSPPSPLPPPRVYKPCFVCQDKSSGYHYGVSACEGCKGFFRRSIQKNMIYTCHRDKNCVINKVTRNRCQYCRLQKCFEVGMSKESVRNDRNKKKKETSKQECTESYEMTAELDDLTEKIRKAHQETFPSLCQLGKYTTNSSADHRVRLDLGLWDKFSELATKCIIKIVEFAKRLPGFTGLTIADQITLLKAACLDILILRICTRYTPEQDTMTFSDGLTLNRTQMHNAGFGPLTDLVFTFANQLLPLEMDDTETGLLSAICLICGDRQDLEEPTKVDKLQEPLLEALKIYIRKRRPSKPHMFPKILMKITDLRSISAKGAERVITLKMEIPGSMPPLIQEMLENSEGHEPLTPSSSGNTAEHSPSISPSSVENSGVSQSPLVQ

[4] = molecular target: T4, Retinoic acid receptor alpha (Mus musculus, UniProt P11416); experiment: Dissociation constant for binding to Retinoic acid receptor alpha;NA=not active
T4 sequence (P11416 whole entry): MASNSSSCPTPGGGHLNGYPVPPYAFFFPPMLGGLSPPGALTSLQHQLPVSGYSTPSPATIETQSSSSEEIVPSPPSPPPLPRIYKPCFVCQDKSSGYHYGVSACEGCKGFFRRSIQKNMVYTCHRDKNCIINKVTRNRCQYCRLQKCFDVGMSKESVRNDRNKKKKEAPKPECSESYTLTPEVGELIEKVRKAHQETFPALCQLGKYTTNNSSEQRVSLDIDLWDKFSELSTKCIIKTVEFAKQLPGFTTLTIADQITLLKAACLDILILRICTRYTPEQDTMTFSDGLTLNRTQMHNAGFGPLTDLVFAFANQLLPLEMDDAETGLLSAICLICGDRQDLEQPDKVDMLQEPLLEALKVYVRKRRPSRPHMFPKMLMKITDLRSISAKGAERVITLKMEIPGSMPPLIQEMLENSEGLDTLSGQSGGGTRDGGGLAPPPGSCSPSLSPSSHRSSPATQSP
Procedure, shortened: (§2)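 Competitive binding assays against each receptor subtype, with Kd values taken from competition.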

[5] = molecular target: T5, Retinoic acid receptor beta (Mus musculus, UniProt P22605); experiment: Dissociation constant for binding to Retinoic acid receptor beta;NA=not active; procedure, shortened: as §2
T5 sequence (P22605 whole entry): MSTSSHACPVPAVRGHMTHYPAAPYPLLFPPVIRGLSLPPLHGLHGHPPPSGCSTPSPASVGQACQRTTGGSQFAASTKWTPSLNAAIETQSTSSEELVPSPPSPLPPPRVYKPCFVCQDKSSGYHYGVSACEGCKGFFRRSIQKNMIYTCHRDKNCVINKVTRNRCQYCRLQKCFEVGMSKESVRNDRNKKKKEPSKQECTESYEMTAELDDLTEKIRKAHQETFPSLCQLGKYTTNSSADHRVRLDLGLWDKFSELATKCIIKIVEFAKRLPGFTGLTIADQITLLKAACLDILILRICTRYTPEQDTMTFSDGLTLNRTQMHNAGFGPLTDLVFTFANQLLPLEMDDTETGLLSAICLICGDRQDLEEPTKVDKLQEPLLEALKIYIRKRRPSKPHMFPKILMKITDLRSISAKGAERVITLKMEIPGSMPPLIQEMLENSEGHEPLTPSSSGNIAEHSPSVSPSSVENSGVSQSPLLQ

SMILES | pEC50 (HL-60) | EC50 [1] | pEC50 [2] | pEC50 [1] | pIC50 (Mus musculus) | other results
Cc1cc2c(cc1[S+]([O-])c1ccc(C(=O)O)cc1)C(C)(C)CCC2(C)C (configuration not stated) |  |  | 5.52 |  |  | 
Cc1cc2c(cc1Sc1ccc(C(=O)O)cn1)C(C)(C)CCC2(C)C | 7.00 |  |  |  | 6.00 | Kd [4]: Not Active; Kd [5]: Not Active
Cc1cc2c(cc1Sc1ncc(C(=O)O)s1)C(C)(C)CCC2(C)C |  |  | 5.89 |  |  | 

The next lines start with results.

pEC50 (HL-60) | EC50 [1] | pEC50 [2] | pEC50 [1] | SMILES | pIC50 (Mus musculus) | other results
6.70 | Not Active | 6.52 |  | Cc1cc2c(cc1Sc1ccc(C(=O)O)cc1)C(C)(C)CCC2(C)C | 6.04 | 
 |  |  | 6.47 | CC1(C)CCC(C)(C)c2cc(Sc3ccc(C(=O)O)cc3)ccc21 |  | pEC50 [3]: 6.24
